Reference: ChEMBL document CHEMBL2169822, “Discovery and optimization of 1,3,4-trisubstituted-pyrazolone derivatives as novel, potent, and nonsteroidal farnesoid X receptor (FXR) selective antagonists” (J Med Chem, 2012)
Activity calls are given as the source filed them. No cut-off for these calls is given here.

What was measured:
[1] = test system: Mus musculus; test: Reduction of hepatic cholesterol level in cholesterol-fed C57BL/6 mouse administered orally after 10 days; format: functional, organism-based
Method in brief: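 Male C57BL/6 mice, 8–12 weeks old, were randomized into five groups of nine. Control mice had ground chow; the other groups had chow with 2% cholesterol. Compound (50 or 100 mg/kg) or reference (100 mg/kg) was suspended in 0.5% CMC-Na and given by oral gavage; control and vehicle mice got 0.5% CMC-Na. Serum and hepatic triglyceride and total cholesterol were measured.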

[2] = target: T1, Retinoic acid receptor RXR-alpha (Homo sapiens) (UniProt P19793); test: Antagonist activity at recombinant RXRalpha LBD expressed in HEK293T cells co-expressing GAL4 DBD assessed as inhibition of 9cRA-induced transactivation at 20 uM by luciferase reporter gene assay; format: functional, cell-based; conditions: HEK-293T
T1 sequence (whole entry): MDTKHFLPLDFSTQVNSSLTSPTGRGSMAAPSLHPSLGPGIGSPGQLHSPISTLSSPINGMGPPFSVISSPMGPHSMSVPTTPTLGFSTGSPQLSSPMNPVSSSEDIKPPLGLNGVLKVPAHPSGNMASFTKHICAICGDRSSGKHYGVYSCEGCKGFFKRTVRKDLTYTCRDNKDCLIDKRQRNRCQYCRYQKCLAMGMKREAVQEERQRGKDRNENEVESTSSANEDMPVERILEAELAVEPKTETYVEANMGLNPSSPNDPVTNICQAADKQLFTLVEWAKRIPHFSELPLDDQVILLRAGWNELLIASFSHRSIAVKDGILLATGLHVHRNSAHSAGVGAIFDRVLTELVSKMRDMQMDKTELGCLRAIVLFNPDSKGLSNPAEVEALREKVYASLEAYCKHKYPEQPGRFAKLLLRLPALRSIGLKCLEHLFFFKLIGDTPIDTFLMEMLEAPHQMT
Method in brief: (§1)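 One-hybrid assay in HEK293T cells cotransfected with a Gal4 DBD–NR-LBD fusion (RXRα, LXRα, GR, PR, PPARδ or PPARγ) plus UAS-TK-Luc reporter. Compound was 20 μM, given alone or with agonist: 9cRA 0.1 μM (RXRα), TO901317 0.5 μM (LXRα), dexamethasone 50 nM (GR), progesterone 100 nM (PR), GW1516 10 μM (PPARδ), rosiglitazone 10 μM (PPARγ). Luciferase read-out; three independent experiments.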

[3] = test system: BL21; test: (§2) Antagonist activity at GST-tagged human recombinant FXRalphaLBD expressed in Escherichia coli BL21 cells assessed as inhibition of CDCA-induced SRC-1 co-activator association by HTRF assay; format: functional
Method in brief: (§3)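 HTRF coactivator recruitment: 10 nM GST-human FXRαLBD (residues 238–473, E. coli BL21(DE3)), 0.83 nM anti-GST-Eu cryptate, 100 nM biotin-SRC1 peptide, 41.75 nM SA/XL665. Buffer was 50 mM Hepes pH 7.0, 125 mM KF, 0.125% CHAPS, 0.05% dry milk. Compound alone or with CDCA, 30 min at room temperature. Signal was 1000×(668/620 nm). Primary screen at 40 μM; IC50 as mean ± SE, three experiments.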

[4] = as §2; format: functional; method in brief: as §3
[5] = target: T2, Oxysterols receptor LXR-alpha (Homo sapiens) (UniProt Q13133); test: Antagonist activity at recombinant LXRalpha LBD expressed in HEK293T cells co-expressing GAL4 DBD assessed as inhibition of TO901317-induced transactivation at 20 uM by luciferase reporter gene assay; format: functional, cell-based; conditions: HEK-293T; method in brief: as §1
T2 sequence (whole entry): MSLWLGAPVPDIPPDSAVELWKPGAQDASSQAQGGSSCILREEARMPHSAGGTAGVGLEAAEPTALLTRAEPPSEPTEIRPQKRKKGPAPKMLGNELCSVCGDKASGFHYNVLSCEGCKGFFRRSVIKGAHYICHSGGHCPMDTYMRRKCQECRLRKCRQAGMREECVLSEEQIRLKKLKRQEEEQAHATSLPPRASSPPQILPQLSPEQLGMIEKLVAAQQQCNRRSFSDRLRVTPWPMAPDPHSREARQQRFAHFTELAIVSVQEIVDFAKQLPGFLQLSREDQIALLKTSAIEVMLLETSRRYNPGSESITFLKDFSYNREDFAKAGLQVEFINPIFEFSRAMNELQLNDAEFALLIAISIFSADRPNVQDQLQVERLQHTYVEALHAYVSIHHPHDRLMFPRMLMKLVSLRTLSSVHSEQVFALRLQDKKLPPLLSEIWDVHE

[6] = Oral bioavailability in Sprague-Dawley rat at 50 mg/kg by LC-MS/MS analysis; format: ADME, organism-based; conditions: in vivo
[7] = target: T3, Bile acid receptor (Homo sapiens) (UniProt Q96RI1); test: Antagonist activity at human FXR in human HepG2 cells assessed as inhibition of CDCA induced SHP gene expression at 5 to 40 uM after 24 hrs by RT-PCR analysis; format: functional, cell-based
T3 sequence (whole entry): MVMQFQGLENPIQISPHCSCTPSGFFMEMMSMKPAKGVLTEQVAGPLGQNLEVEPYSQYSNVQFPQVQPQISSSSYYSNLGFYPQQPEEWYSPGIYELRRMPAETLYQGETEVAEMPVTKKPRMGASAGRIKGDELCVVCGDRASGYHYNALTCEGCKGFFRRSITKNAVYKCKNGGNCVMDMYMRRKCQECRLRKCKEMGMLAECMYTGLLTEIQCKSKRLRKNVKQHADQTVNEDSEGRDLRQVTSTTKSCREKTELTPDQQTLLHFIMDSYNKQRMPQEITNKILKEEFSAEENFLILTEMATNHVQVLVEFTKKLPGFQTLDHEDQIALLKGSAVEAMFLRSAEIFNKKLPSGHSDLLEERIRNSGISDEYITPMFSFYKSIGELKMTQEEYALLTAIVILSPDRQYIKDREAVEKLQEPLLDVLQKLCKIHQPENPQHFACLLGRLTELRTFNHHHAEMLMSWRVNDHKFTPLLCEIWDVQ
Method in brief: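 HepG2 cells in 6-well plates were treated with varied concentrations of compound, with or without 100 μM CDCA, for 24 h. Total RNA was taken with TRIzol and cDNA made by reverse transcription. Cyp7A1, SHP, BSEP and SREBP1c mRNA were measured by quantitative RT-PCR and normalized to β-actin. Three independent experiments.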

COc1cc(/C=C2\C(=O)N(c3cccc([N+](=O)[O-])c3)N=C2c2ccccc2)ccc1O
Activity [1]: Dose-dependent effect
inhibition [2]: inactive
inhibition [3]: Dose-dependent effect
IC50 [4]: 8.96 µM
inhibition [5]: inactive
bioavailability [6]: < 5%
inhibition [7]: Active
